Assay outcomes deposited in PubChem BioAssay by The Scripps Research Institute Molecular Screening Center.
M4 PAM: potentiates acetylcholine response at human M4 receptor; AID 624126; CHO-K1 hM4/Gqi5, Fluo-8 calcium fluorescence, ACh EC20; 0% = ACh EC20, 100% = maximal ACh; activation, % at 3 µM; P08173; actives 0.4% (n = 360,000);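 active = activation above its plate's cutoff, the mean activation of sample wells plus 3 SD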
CHRM5 antagonist: blocks acetylcholine activation of human M5 receptor; P08912; CHO-hM5 cells, Fluo-8 calcium fluorescence, ACh EC80; inhibition, % at 3 µM; actives 0.59% (n = 360,000); AID 624040;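 active = inhibition above a per-plate cutoff, the mean of that plate's test compounds plus 3 SD, cut at about 27% in these data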;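 also: 0% = acetylcholine EC80 with DMSO and 100% = DMSO without agonist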
Target sequence (P08912 whole entry, looked up): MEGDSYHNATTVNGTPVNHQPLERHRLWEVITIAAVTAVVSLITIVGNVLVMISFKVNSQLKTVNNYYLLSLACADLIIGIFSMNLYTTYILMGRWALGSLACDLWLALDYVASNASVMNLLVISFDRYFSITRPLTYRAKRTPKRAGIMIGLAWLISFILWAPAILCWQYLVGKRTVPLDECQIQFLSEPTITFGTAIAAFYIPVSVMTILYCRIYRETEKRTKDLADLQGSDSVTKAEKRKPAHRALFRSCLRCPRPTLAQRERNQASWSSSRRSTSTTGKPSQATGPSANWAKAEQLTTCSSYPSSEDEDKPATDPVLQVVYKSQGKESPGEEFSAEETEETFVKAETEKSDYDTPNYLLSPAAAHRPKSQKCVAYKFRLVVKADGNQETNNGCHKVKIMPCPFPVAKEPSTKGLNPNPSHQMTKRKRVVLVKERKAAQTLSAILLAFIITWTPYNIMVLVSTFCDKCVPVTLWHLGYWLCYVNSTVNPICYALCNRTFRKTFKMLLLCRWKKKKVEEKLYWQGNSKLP
M5 PAM: positive allosteric modulators of human muscarinic M5 receptor | P08912 | AID 624038 | CHO-K1 hM5, Fluo-8 calcium, ACh EC20 PAM; 0% = ACh EC20, 100% = ACh EC100 | activation, % at 3 µM | actives 0.3% (n = 360,000);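 active = activation above the run cutoff, the mean activation of all test compounds plus 3 SD, cut at about 18% in these data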
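Assay system – human M5 receptor in CHO-K1 cells · Read-out – % activation, ACh-normalized · Technique – Fluo-8 calcium fluorescence · Dosing – single-point, 3 µM nominal · Incubation – Fluo-8 loading 80 min at 37 °C plus 30 min room temperature · Repeats – singlicate, one well per test compound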
M4 antag: CHRM4 antagonism in calcium assay; CHO-hM4 cells, ACh EC80, Fluo-8 calcium fluorescence; inhibition, % at 3 µM; actives 0.73% (n = 360,000); AID 624125;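 active = inhibition above its plate's cutoff, the mean inhibition of sample wells plus 3 SD, cut at about 27% in these data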;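 also: 0% = acetylcholine EC80 with DMSO and 100% = DMSO without agonist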
CHRM4 agonist: agonists of human muscarinic M4 receptor (CHRM4); P08173; CHO-K1 hM4/Gqi5, Fluo-8 calcium fluorescence; vehicle 0%, full acetylcholine response 100%; activation, % at 3 µM; actives 0.14% (n = 360,000); AID 624127;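 active = activation above the run mean over all test wells plus 3 SD, cut at about 32% in these data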;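 also: peak over basal fluorescence ratio per well then scaled between controls; 0% = DMSO wells and 100% = acetylcholine at EC100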
M5 ag: agonists of human muscarinic M5 receptor (CHRM5) | activation, % at 3 µM | actives 0.19% (n = 360,000) | P08912 | CHO-K1 hM5 cells, Fluo-8 calcium fluorescence; 0% DMSO wells, 100% maximal acetylcholine response;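 active = activation above the run's mean over test compounds plus 3 SD, cut at about 23% in these data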;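 also: signal is peak over basal fluorescence ratio across the kinetic read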
Numbers without * were called inactive. Only some compounds are listed: those with a hit (about 1.8% of all), similar ones and a draw of the others.

SMILES | M4 PAM | CHRM5 antagonist | M5 PAM | M4 antag | CHRM4 agonist | M5 ag
CCCCCNCc1ccc(Cl)cc1 | 9 | 19 | -1 | -8 | 1 | -5
O=C(CN1CCC(NC(=O)C2CCCCC2)CC1)NCc1ccco1 | 3 | -10 | -2 | -18 | 0 | -3
CCc1nnc(NC(=O)CN2C(=O)NC3(CCCC3)C2=O)s1 | -2 | 12 | -4 | 8 | 0 | 1
CC1(C)CC(NC(=O)c2ccc(-c3ccc([N+](=O)[O-])cc3)o2)CC(C)(C)N1 | 20* | -8 | 5 | 3 | 0 | -6
CCC1CCCCN1S(=O)(=O)c1ccc(S(=O)(=O)N(Cc2cccs2)C2CC2)cc1 (stereo not given) | -18 | 11 | -22 | 45* | 5 | -4
Fc1ccccc1CN1CCCN(C(=S)Nc2cccc(Cl)c2)C1 | -17 | 29* | -27 | 11 | 23 | 3
COc1cccc(N2CCN(c3ncnc4c3[nH]c3ccc(F)cc34)CC2C)c1 (stereo not given) | -23 | 77* | -23 | 85* | 28 | 7
C[C@@H](NC(=O)Cn1cnc2c(OCc3ccccc3)ncnc21)c1cccc2ccccc12 | 56* | -4 | 3 | 57* | 14 | 6
CCCN(CC(=O)Nc1ccccc1C)C(=O)C1CCN(C(=O)Nc2ccccc2)CC1 | 21* | 11 | -7 | -19 | 2 | 0
CNC(=O)c1ccc(NC(=O)C2CCN(S(=O)(=O)c3cccc(C(F)(F)F)c3)CC2)cc1 | 6 | -10 | 19* | -11 | 0 | 0
CCOC(=O)c1ccc(N=c2sc(C(=O)OC)cc(=O)n2Cc2ccco2)cc1 | -5 | 2 | -6 | -5 | 2 | -1
COc1ccc(S(=O)(=O)Nc2cccc(/C=C/C(=O)O)c2)cc1 | 12 | 3 | 0 | 1 | -1 | -1
CN(C(=O)CSc1nc2ccc(Cl)cc2[nH]1)C1CCS(=O)(=O)C1 (stereo not given) | 7 | -4 | 23* | 4 | 0 | 1
O=C(C1CCN(Cc2ccc(Cl)cc2)CC1)N1CCN(C(c2ccccc2)c2ccccc2)CC1 | -18 | 44* | -19 | 74* | 0 | -8
CCN(CC)c1ccc(S(=O)(=O)N2CCOCC2)cc1NC(=O)COC(=O)/C=C/c1ccccc1 | -13 | 20 | -37 | 10 | 19 | -3
C/C=C/c1cccc(-c2nc(C(=O)N3CCCCC3)cc3c2[C@H](CCO)N(C(=O)NC(C)C)C3)c1 | 0 | 3 | -1 | 6 | 1 | 1
CC(=O)OCc1c(C(F)(F)F)nn(C)c1SCc1ccc(Cl)cc1 | -24 | 10 | -21 | 56* | -3 | -8
CCOc1cc(/C=C2\COc3ccccc3C2=O)cc(Br)c1OCC(=O)N(C)C | -11 | 14 | -4 | 29* | 20 | 3
CCOC(=O)C1CCN(C(=O)c2cccc(S(=O)(=O)NCc3ccccc3)c2)CC1 | -2 | 3 | -3 | 4 | 5 | 1
CCN(CC)C(=O)[C@H]1CC(CC(=O)NCC23CC4CC(CC(C4)C2)C3)C(=O)N2CCc3c([nH]c4ccccc34)[C@]12C (stereo not given in full) | 0 | -3 | -4 | -8 | 0 | 2
COC(=O)c1ccc(CN2CCN(C3CCCCC3)C(CCO)C2)cc1 (stereo not given) | -50 | -8 | 7 | 60* | 0 | -21
CCN(CC)CC#CCC(O)(c1ccccc1)c1ccc(Br)cc1 (stereo not given) | -25 | 11 | -17 | 30* | 7 | -8
COc1ccc(S(=O)(=O)Nc2nc3c(s2)CCCC3)cc1 | 12 | -4 | 20* | -7 | 4 | 6
CSc1ccccc1NC(=O)COC(=O)Cc1cccs1 | 4 | 4 | -3 | 7 | 1 | -1
CC(=O)c1cccc(N=C2NC(=O)CS2)c1 | 4 | 6 | 0 | 14 | 0 | -1
CCc1ccc(NC(=O)CS(=O)CC(=O)NCC2OCCc3ccccc32)cc1 (stereo not given) | 0 | -1 | 3 | -5 | 0 | -5
COC(=O)c1cc2c(ccn2-c2ccc(F)cc2)n1C(C)C | 9 | -1 | 34* | -13 | -2 | -2
CC(O)(c1ccccc1)c1ccc2ccccc2n1 (stereo not given) | -5 | 18 | -1 | 1 | -1 | -6
COc1cc(Cl)c(C)cc1NC(=O)c1ccc(NS(=O)(=O)c2ccc(F)c(F)c2)cc1 | 20* | 5 | 8 | -9 | 0 | 1
